Experimental data as given in ChEMBL document CHEMBL1153869, “Preparation and antimicrobial behaviour of quaternary ammonium thiol derivatives able to be grafted on metal surfaces” (2009).

Experiments:
Staphylococcus aureus [1] = assay: Antibacterial activity against Staphylococcus aureus ATCC 6538 after 24 hrs by serial dilution method; type: functional; conditions: ATCC 6538, 24 h
Summary of the method: (§1)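 Bacteria were grown overnight on a TSA slant, transferred into M9GY (pH 7.0) and incubated overnight at 30 °C. Third-generation, exponential-phase cells were adjusted to OD660 0.05 (about 5.10⁶–5.10⁷ cfu/mL). Initial solutions in methanol/water 1:1 were serially diluted automatically in microtitre plates. MIC was the lowest concentration with no turbidity after 24 h at 30 °C. Three independent experiments were run.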

Pseudomonas aeruginosa [2] = assay: Antibacterial activity against Pseudomonas aeruginosa ATCC 9027 after 24 hrs by serial dilution method; type: functional; conditions: ATCC 9027, 24 h; summary of the method: as §1
Staphylococcus aureus [3] = assay: Antibacterial activity against Staphylococcus aureus ATCC 6538 after 5 days; type: functional; conditions: ATCC 6538, 120 h
Summary of the method: (§2)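 From bacterial MIC plates after 5 days of incubation, the three sub-dose wells showing no growth were streaked onto trypticase soy agar. MLC was the lowest concentration leaving no viable bacteria after subculture on antibiotic-free medium. Three independent experiments were run.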

Pseudomonas aeruginosa [4] = assay: Antibacterial activity against Pseudomonas aeruginosa ATCC 9027 after 5 days; type: functional; conditions: ATCC 9027, 120 h; summary of the method: as §2
Aspergillus niger [5] = assay: Antifungal activity against Aspergillus niger ATCC 6275 after 7 days; type: functional; conditions: ATCC 6275, 168 h
Summary of the method: (§3)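 From fungal MIC plates after 7 days of incubation, the three sub-dose wells showing no growth were streaked onto Sabouraud dextrose agar. MLC was the lowest concentration leaving no viable fungi after subculture on drug-free medium. Three independent experiments were run.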

Candida albicans [6] = assay: Antifungal activity against Candida albicans ATCC 10231 after 7 days; type: functional; conditions: ATCC 10231, 168 h; summary of the method: as §3
Aspergillus niger [7] = assay: Antifungal activity against Aspergillus niger ATCC 6275 after 72 hrs by serial dilution method; conditions: ATCC 6275, 72 h
Candida albicans [8] = assay: Antifungal activity against Candida albicans ATCC 10231 after 72 hrs by serial dilution method; conditions: ATCC 10231, 72 h

Row | MIC (Staphylococcus aureus [1]) | MIC (Pseudomonas aeruginosa [2]) | MIC (Aspergillus niger [7]) | MIC (Candida albicans [8]) | SMILES | MLC (Staphylococcus aureus [3]) | MLC (Pseudomonas aeruginosa [4]) | MLC (Aspergillus niger [5]) | MLC (Candida albicans [6])
1 | 17.5 µM | 171 µM | 44.1 µM | > 677 µM | CCCCCCCCCC[N+](C)(C)CCCNC(=O)CCCCCCCCCCS | 32.5 µM | 250 µM | > 60.7 µM | > 677 µM
2 | 56.6 µM | 557 µM | 56.6 µM | 1120 µM | C[N+](C)(C)CCCCCCCCCCCS | 56.6 µM | > 1120 µM | > 131 µM | > 1900 µM
3 | 11.6 µM | 309 µM | 31.6 µM | 31.6 µM | CCCCCCCCCC[N+](C)(C)CCCCCCCCCCCS | 48 µM | 309 µM | 48 µM | > 61.3 µM
4 | 188 µM | 442 µM | 56.3 µM | > 742 µM | CCCCCCCCCCCCCC[N+](C)(C)CCCNC(=O)CCCCCCCCCCS | 188 µM | 599 µM | > 74.2 µM | > 742 µM
5 | 592 µM | 980 µM | 773 µM | > 1060 µM | C[N+](C)(CCCNC(=O)CCCCCCCCCCS)Cc1ccccc1 | 946 µM | > 1060 µM | > 946 µM | > 1060 µM
6 | 34.7 µM | 326 µM | 67.2 µM | 39.5 µM | CCCCCCCCCCCC[N+](C)(C)CCCCCCCCCCCS | 73.3 µM | 326 µM | > 92.2 µM | > 63.4 µM
7 | 1310 µM | 1120 µM | 90 µM | 1520 µM | CCCCCCCCCCCCCC[N+](C)(C)CCCCCCCCCCCS | > 1520 µM | > 1520 µM | > 124 µM | > 1520 µM
8 | 105 µM | 595 µM | 105 µM | > 1070 µM | C[N+](C)(C)CCCNC(=O)CCCCCCCCCCS | > 395 µM | > 864 µM | > 395 µM | > 1070 µM
9 | 18.7 µM | 184 µM | 47 µM | > 688 µM | CCCCCCCCCCCC[N+](C)(C)CCCNC(=O)CCCCCCCCCCS | 38.2 µM | 184 µM | > 61.7 µM | > 688 µM
10 | 682 µM | 1060 µM | 351 µM | 472 µM | C[N+](C)(CCCCCCCCCCCS)Cc1ccccc1 | 682 µM | > 1530 µM | 682 µM | > 896 µM
11 | 3.2 µM | 93 µM | 4.74 µM | 8.36 µM | CCCCCCCCCCCCCC[N+](C)(C)Cc1ccccc1 [MIRISTALKONIUM CHLORIDE] | – | – | – | –
